Screening data as filed in PubChem BioAssay.
Shown are actives, neighbours in structure and some others; about 1.9% of the full set was active somewhere.
UCH37 DUB inh: inhibitors of human UCH37 deubiquitinase, primary screen, biochemical, Ub-AMC cleavage, fluorescence. purified proteasome/UCH37. inhibition, % (test concentration not listed). 330,000 tested, 0.33% active;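 active = mean inhibition over replicate wells above about 20%, limit read from the data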
Target sequence (Q9Y5K5 whole entry, looked up): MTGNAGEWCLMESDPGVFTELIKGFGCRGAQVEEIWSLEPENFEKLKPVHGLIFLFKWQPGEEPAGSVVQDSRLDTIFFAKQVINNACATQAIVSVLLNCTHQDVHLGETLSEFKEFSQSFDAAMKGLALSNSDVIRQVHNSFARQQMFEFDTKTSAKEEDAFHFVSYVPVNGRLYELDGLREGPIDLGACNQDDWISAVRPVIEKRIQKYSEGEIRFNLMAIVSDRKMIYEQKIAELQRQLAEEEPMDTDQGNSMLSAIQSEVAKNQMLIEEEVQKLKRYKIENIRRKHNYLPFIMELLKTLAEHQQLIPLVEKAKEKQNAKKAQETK
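System: Proteasome-associated human UCH37 deubiquitinase; Input: 0.15 nM proteasome in added enzyme buffer; Also added: Ub-AMC substrate from 1 µM stock; Incubation: 30 min compound-proteasome preincubation then 25 min substrate reaction, room temperature; Detection: fluorescence, ex 355 nm, em 460 nm; Read-out: % inhibition of Ub-AMC cleavage fluorescence; Benchmarks: no-proteasome and no-compound wells.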
MIN6 prolif-1: inducers of MIN6 beta-cell proliferation, primary screen, ATP luminescence, uHTS. 330,000 tested, 0.29% active. AID 2380, 2010. proliferation, % at 10 µM. MIN6 cells proliferation, ATPlite luminescence, 48 h; cells starved in 0.2% serum; 100% = growth in 10% serum;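 active = compounds whose signal lies at least 3.5 SD above the mean of all wells on their plate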
PG9 binder: binders of HIV-1 gp120 antibody PG9, primary screen, biochemical, TR-FRET; HIV-1 gp120 / PG9 antibody interaction; TR-FRET gp120-PG9 antibody binding; inhibition, % at 6.7 µM; 360,000 tested, 0.43% active; AID 624416, 2012; in the data active = inhibition above about 8.5%
Rce1 inhib: yeast Rce1p protease inhibitors, primary screen, biochemical, fluorescence, cell-free homogeneous; CAAX prenyl protease 2 (Saccharomyces cerevisiae (strain ATCC 204508 / S288c)), Q03530; yeast membranes, quenched prenylated peptide cleavage fluorescence; calls only; 290,000 tested, 0.27% active; AID 2563, 2010;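 active = fall in fluorescence gain of 50% or more versus controls, with final raw signal at or below 3038400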
NR1D1 modulator: modulators of Rev-erb alpha DNA binding, primary screen, biochemical, FITC-DNA, fluorescence polarization, uHTS; Nuclear receptor subfamily 1 group D member 1 (Homo sapiens), P20393; Rev-erbα–FITC-DNA binding, 90 min; activity, % at 10 µM; 370,000 tested, 0.79% active; AID 1259318, 2017;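 active = activity above about 14%, limit read from the data; passing the limit was not always enough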
Yeast superoxide: reduction of superoxide in aged yeast, primary screen, HTS. S. cerevisiae aged cells, superoxide DHE fluorescence; hits give low values. superoxide response (% of plate mean), % at 10 µM. 330,000 tested, 0.18% active;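 active = superoxide response under a set limit, about three screen SD below normal, cut at about 65% in these data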;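 also: yeast aged for seven days with compound at 30 °C before DHE staining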
MIN6 prolif-2: inducers of beta-cell proliferation in MIN6, confirmation, MIN6 cells, mouse. shares compounds with MIN6 prolif-1. ATPlite luminescence, 48 h; cells kept in 0.2% serum; scaled between 0.2% and 10% serum. proliferation increase, % at 50 µM. 920 tested, under 10 active. AID 463095, 2010;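 active = proliferation increase above 40% at any of the four tested concentrations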
Of the large screens only hits and unclear results are named; the others gave an inactive call (follow-up assays come after a bar, where shown).

O=C(OCc1nnc(-c2ccccc2)o1)c1cccc(-n2cnnn2)c1	MIN6 prolif-1 11 (no result: UCH37 DUB inh, Rce1 inhib) | MIN6 prolif-2 inactive
CNCCCOc1cccc(OC(C)C)c1	MIN6 prolif-1 6.3 (no result: UCH37 DUB inh) | MIN6 prolif-2 inactive
Cc1ccsc1C=NN1CCN(Cc2ccccc2)CC1	none (no result: MIN6 prolif-1, PG9 binder, Rce1 inhib, NR1D1 modulator, Yeast superoxide)
CCc1nc(SCC(=O)Nc2nnc(CC)s2)c2c(C)c(C)sc2n1	none
O=C(COc1ccccc1)NC1C(=O)N2C(C(=O)O)=C(Cl)CSC12 (centres undefined)	MIN6 prolif-1 10.4 | MIN6 prolif-2 inactive
Cc1c(O)ccc2c3c(c(=O)oc12)CCCC3	none (no result: Rce1 inhib)
NC(=NO)C(c1ccccc1)c1ccccc1	none (no result: MIN6 prolif-1, PG9 binder, Rce1 inhib, NR1D1 modulator, Yeast superoxide)
Clc1ccc(-c2cnc3ccccc3n2)cc1	MIN6 prolif-1 5.4 | MIN6 prolif-2 inactive
CCN(C(=O)c1cc2c(=O)n3ccccc3nc2s1)C1CCCCC1	MIN6 prolif-1 6.9 | MIN6 prolif-2 inactive
CCOC(=O)c1cc2c(=O)n3cccc(C)c3nc2n(CC2CCCO2)c1=NC(C)=O (centres undefined)	MIN6 prolif-1 9.6 | MIN6 prolif-2 inactive
N#Cc1ccc(CSc2nnc(-c3cccs3)n2-c2ccccc2)cc1	none
Cc1ccn(CC(=O)NN=Cc2cc([N+](=O)[O-])ccc2O)n1	none (no result: MIN6 prolif-1, PG9 binder, Rce1 inhib, NR1D1 modulator, Yeast superoxide)
Cc1cccc(/N=C2/NC(=O)C(Cc3ccccc3)S2)n1 (centres undefined)	none
CCOc1ccccc1N1CCN(C(=O)c2ccc(OCC(=O)N3CCOCC3)c(OC)c2)CC1	MIN6 prolif-1 14.3 | MIN6 prolif-2 inactive
CCOCC(=O)Nc1ccc(OCc2ccccc2)cc1	none
CCN(CCn1cccn1)Cc1nc(-c2ccc(OC)cc2)no1	MIN6 prolif-1 7.2 (no result: UCH37 DUB inh) | MIN6 prolif-2 inactive
Cc1cc(N2C(=O)C(O)=C(C(=O)c3ccco3)C2c2cccc(Cl)c2)no1 (centres undefined)	none
Cc1cc(N=Cc2c(O)ccc3ccccc23)no1	none
COc1ccc(C(C(=O)NCc2ccccc2)N(C(=O)c2snc(C(N)=O)c2N)c2ccccc2OC)cc1OC (centres undefined)	MIN6 prolif-1 21.6 | MIN6 prolif-2 inactive
Nc1nc(N)nc(-c2cc(F)ccc2O)n1	MIN6 prolif-1 13.5 (no result: Rce1 inhib) | MIN6 prolif-2 inactive
CCCCC[n+]1ccn(-c2nc3ccccc3nc2[N-]S(=O)(=O)c2ccccc2)c1	none
CC(C)n1cnc2c(N(C)c3cccc(Cl)c3)nc(N(CCO)CCO)nc21	MIN6 prolif-1 17 | MIN6 prolif-2 inactive
O=C(Cc1cccs1)N1CCN(S(=O)(=O)c2ccccc2)CC1	MIN6 prolif-1 7.2 | MIN6 prolif-2 inactive
Cc1oc2ccc(O)cc2c1C(=O)c1ccc(F)cc1	MIN6 prolif-1 15 | MIN6 prolif-2 inactive
CCN(CC(=O)Nc1c(F)cccc1F)C(=O)Cn1[nH]c(=O)c2ccccc2c1=O	MIN6 prolif-1 11.3 (no result: Rce1 inhib) | MIN6 prolif-2 inactive
NC(=O)NN=Cc1coc2ccc(O)cc2c1=O	none (no result: MIN6 prolif-1, PG9 binder, Rce1 inhib, NR1D1 modulator, Yeast superoxide)
CCN(CC)Cc1c(C(=O)N/N=C/c2ccc(C)o2)nnn1-c1nonc1N	MIN6 prolif-1 0.0 (no result: UCH37 DUB inh) | MIN6 prolif-2 inactive
CCOc1ccc(N(CC(=O)NN=Cc2cccnc2)S(C)(=O)=O)cc1	none (no result: MIN6 prolif-1, PG9 binder, Rce1 inhib, NR1D1 modulator, Yeast superoxide)
CCc1nc(SCC(=O)N2CCCc3ccccc32)c2oc3ccccc3c2n1	MIN6 prolif-1 14.8 | MIN6 prolif-2 inactive
COc1ccc(CCC(C)N(C)Cc2ccccc2)cc1 (centres undefined)	MIN6 prolif-1 6.6 | MIN6 prolif-2 inactive
